Residues, ends and D or L forms follow the SMILES beside them. *: point of attachment. X1 = CCC1C(=O)N(S(C)(=O)=O)[C@H]2CCN(*)[C@H]12
Columns and labels:
[1] = target: T1, Hepatitis C virus serine protease, NS3/NS4A (Hepatitis C virus) (UniProt D2K2A8+A3EZI9); experiment: Compound was tested for inhibition of hepatitis C virus NS3/4A protease at 100 uM 2 hr pre-incubation in chromogenic assay; assay type: protein-complex assay; conditions: Hepacivirus hominis
[2] = target: T1, Hepatitis C virus serine protease, NS3/NS4A (Hepatitis C virus); experiment: Inhibitory concentration against hepatitis C virus NS3/4A protease on 18 h pre-incubation in chromogenic assay; assay type: protein-complex assay; design: concentration or dose not given beside the values; conditions: Hepacivirus hominis; concentration not given here
Summary of the method: (§1)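 Chromogenic read-out with the NS3 protease domain at 0.56 µM and synthetic 18-mer NS4A cofactor peptide at 0.8 µM. Substrate was Ac-E-D-V-V-P-C-pNO2 anilide at 1.5 mM (Km 1.85 mM). Compound was pre-incubated with enzyme for 2, 4 or 18 h before substrate addition.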

[3] = target: T2, Hepatitis C virus serine protease, NS3/NS4A (Hepatitis C virus, UniProt A3EZI9+D2K2A8); experiment: Inhibitory concentration against hepatitis C virus NS3/4A protease on 4 hr pre-incubation in fluorogenic assay; assay type: protein-complex assay, Hepacivirus hominis
T2 sequence (D2K2A8 whole entry): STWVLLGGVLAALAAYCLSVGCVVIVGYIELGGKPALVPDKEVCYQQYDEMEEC
T2 sequence (A3EZI9 whole entry): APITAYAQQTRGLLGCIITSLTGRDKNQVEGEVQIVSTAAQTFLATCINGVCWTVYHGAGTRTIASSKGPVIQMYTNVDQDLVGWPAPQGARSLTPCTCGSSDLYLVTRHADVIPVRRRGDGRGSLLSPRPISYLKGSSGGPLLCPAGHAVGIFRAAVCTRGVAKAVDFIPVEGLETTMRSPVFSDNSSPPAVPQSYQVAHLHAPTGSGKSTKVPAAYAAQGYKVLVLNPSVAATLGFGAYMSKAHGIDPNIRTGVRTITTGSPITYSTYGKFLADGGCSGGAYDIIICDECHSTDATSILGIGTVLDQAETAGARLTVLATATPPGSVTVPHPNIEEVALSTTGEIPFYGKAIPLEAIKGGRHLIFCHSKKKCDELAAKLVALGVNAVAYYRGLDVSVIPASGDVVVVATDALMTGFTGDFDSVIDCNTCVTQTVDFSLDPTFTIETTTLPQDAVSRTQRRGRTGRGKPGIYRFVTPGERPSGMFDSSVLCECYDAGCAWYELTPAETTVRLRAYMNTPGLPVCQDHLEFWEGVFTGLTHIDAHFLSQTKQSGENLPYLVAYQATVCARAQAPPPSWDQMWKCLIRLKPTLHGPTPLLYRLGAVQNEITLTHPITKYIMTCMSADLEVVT
Summary of the method: (§2)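 Fluorogenic assay with full-length NS3/4A protein at 20 nM (NS3:4A 1:1). Substrate was Abz-E-D-V-V-P-C-S-M-S-(3-NO2)-Y-H at 25 µM (Km 5 µM). Compound was pre-incubated with enzyme for 4 or 18 h before substrate addition.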

[4] = target: T2, Hepatitis C virus serine protease, NS3/NS4A; experiment: Inhibitory concentration against hepatitis C virus NS3/4A protease on 4 hr pre-incubation in chromogenic assay; assay type: protein-complex assay, Hepacivirus hominis; summary of the method: as §1
[5] = target: T2, Hepatitis C virus serine protease, NS3/NS4A; experiment: Inhibitory concentration against hepatitis C virus NS3/4A protease on 18 hr preincubation in chromogenic assay; assay type: protein-complex assay, Hepacivirus hominis; summary of the method: as §1
[6] = target: T2, Hepatitis C virus serine protease, NS3/NS4A; experiment: Inhibitory concentration against hepatitis C virus NS3/4A protease on 18 h pre-incubation in fluorogenic assay; assay type: protein-complex assay, Hepacivirus hominis; summary of the method: as §2
[7] = target: T2, Hepatitis C virus serine protease, NS3/NS4A; experiment: Inhibitory concentration against hepatitis C virus NS3/4A protease on 2 hr pre-incubation in chromogenic assay; assay type: protein-complex assay, Hepacivirus hominis; summary of the method: as §1

Compound	inhibition [1]	inhibition [2]	IC50 [3]	IC50 [4]	IC50 [5]	IC50 [6]	IC50 [7]
CCC1C(=O)N(S(C)(=O)=O)[C@H]2CCN(C(=O)CNC(=O)[C@@H](NC(=O)[C@H](CC(=O)O)NC(=O)[C@H](CCC(=O)O)NC(C)=O)C(C)C)[C@H]12 (stereo partly specified) (Ac-EDVG-X1)	10%	24%					
CCC1C(=O)N(S(C)(=O)=O)[C@H]2CCN(C(=O)[C@@H]3CCCN3C(=O)[C@@H](NC(=O)[C@H](CC(=O)O)NC(=O)[C@H](CCC(=O)O)NC(C)=O)C(C)C)[C@H]12 (stereo partly specified) (Ac-EDVP-X1)	5%	11%					
CCC1C(=O)N(S(C)(=O)=O)[C@H]2CCN(C(=O)C(NC(=O)[C@@H](NC(=O)[C@H](CC(=O)O)NC(=O)[C@H](CCC(=O)O)NC(C)=O)C(C)C)C(C)C)[C@H]12 (single isomer, unassigned)	24%	85%					
CCC1C(=O)N(S(C)(=O)=O)[C@H]2CCN(C(=O)[C@@H](N)C(C)C)[C@H]12 (stereo partly specified)	11%	41%					
CCC1C(=O)N(S(C)(=O)=O)[C@H]2CCN(C(=O)[C@@H](NC(=O)[C@@H](NC(=O)[C@H](CC(=O)O)NC(=O)[C@H](CCC(=O)O)NC(C)=O)C(C)C)C(C)C)[C@H]12 (stereo partly specified) (Ac-EDVV-X1)			> 400 µM	69 µM	19 µM	284 µM	69 µM
CCC1C(=O)N(S(C)(=O)=O)[C@H]2CCN(C(=O)[C@@H](NC(=O)[C@@H](NC(=O)[C@H](CC(=O)O)NC(C)=O)C(C)C)C(C)C)[C@H]12 (stereo partly specified)	68%	94%					
CCC1C(=O)N(S(C)(=O)=O)[C@H]2CCN(C(=O)[C@@H](NC(=O)[C@@H](NC(C)=O)C(C)C)C(C)C)[C@H]12 (stereo partly specified)	21%	45%					

The remaining lines, values ahead:

inhibition [1]	inhibition [2]	IC50 [3]	IC50 [4]	IC50 [5]	IC50 [6]	IC50 [7]	Compound
52%		182 µM	62 µM	27 µM	140 µM		CCC1C(=O)N(S(C)(=O)=O)[C@H]2CCN(C(=O)[C@@H](NC(=O)OC(C)(C)C)C(C)C)C12 (single isomer, unassigned)
		216 µM	> 400 µM	147 µM	447 µM		CC[C@H]1C(=O)N(C(C)=O)[C@H]2CCN(C(=O)[C@@H](NC(=O)OC(C)(C)C)C(C)C)[C@H]12
			30 µM	22 µM			CC[C@@H]1C(=O)N(S(C)(=O)=O)[C@H]2CCN(C(=O)[C@@H](NC(=O)OC(C)(C)C)C(C)C)[C@H]12
		193 µM	88 µM	45 µM	194 µM		CC[C@@H]1C(=O)N(C(C)=O)[C@H]2CCN(C(=O)[C@@H](NC(=O)OC(C)(C)C)C(C)C)[C@H]12
		341 µM	99 µM	28 µM	172 µM		CC[C@H]1C(=O)N(S(C)(=O)=O)[C@H]2CCN(C(=O)[C@@H](NC(=O)OC(C)(C)C)C(C)C)[C@H]12

Source: ChEMBL document CHEMBL1134977, “Design and synthesis of ethyl pyrrolidine-5,5-trans-lactams as inhibitors of hepatitis C virus NS3/4A protease” (Bioorg Med Chem Lett, 2002)
